Data: ChEMBL document CHEMBL3085699, “Design, synthesis, and biological evaluation of indole-2-carboxamides: a promising class of antituberculosis agents” (J Med Chem, 2013)
Converted amounts (≈) assume the structure as drawn. The source made the active and inactive calls. No cut-off for these calls is given here.

Key:
[1] = Volume of distribution at steady state in mouse at 5 mg/kg, iv by LC/MS analysis; assay type: ADME, organism-based; set-up: dose 5 mg/kg, route intravenous; conditions: in vivo, read-out: Vdss
Procedure, shortened: (§1)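 Mice dosed p.o. at 25 mg/kg (2.5 mg/mL) or i.v. at 5 mg/kg (1 mg/mL). Vehicles varied: propanediol/solutol in pH 4.6 acetate buffer, or microemulsion/Cremophor-based mixes. Blood taken 0.08–24 h (i.v. first point 0.02 h), three mice per time point. Plasma extracted with acetonitrile:methanol:acetic acid and quantified by LC/MS/MS (LLOQ 1–3 ng/mL). Noncompartmental analysis of mean profiles; F from dose-corrected p.o./i.v. AUC.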

[2] = Elimination half life in mouse at 5 mg/kg, iv and 75 mg/kg, po by LC/MS analysis; assay type: ADME, organism-based; conditions: in vivo, read-out: beta t1/2 (converted)
[3] = Elimination half life in mouse at 5 mg/kg, iv by LC/MS analysis; assay type: ADME, organism-based; set-up: dose 5 mg/kg, route intravenous; conditions: in vivo, read-out: beta t1/2 (converted); procedure, shortened: as §1
[4] = AUC (0 to 24 hrs) in mouse at 25 mg/kg, po by LC/MS analysis; assay type: ADME, organism-based; set-up: time < 24 hr, dose 25 mg/kg, route oral; conditions: plasma; procedure, shortened: as §1
[5] = Intrinsic clearance in human liver microsomes by LC/MS/MS analysis; assay type: ADME; conditions: read-out: CLH
Procedure, shortened: (§2)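 Compound depletion in liver microsomes of the named species, measured by LC/MS/MS. In vitro half-life gave hepatic extraction ratio and predicted metabolic clearance.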

[6] = tested on: Mycobacterium tuberculosis; assay: Antimicrobial activity against Mycobacterium tuberculosis H37Rv ATCC 27294 after 5 days by three-fold serial dilution assay; assay type: functional; conditions: H37Rv ATCC 27294, 120 h
Procedure, shortened: (§3)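 H37Rv grown in 7H9 broth with 0.05% Tween 80 and 10% ADS. Compounds in 90% DMSO, three-fold serially diluted in duplicate. Early-log culture diluted to OD600 0.02 was added, then incubated at 37 °C for 5 days. Growth read by absorbance. MIC50 (50% growth inhibition) taken from non-linear curve fits. Isoniazid ran as internal control in every assay.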

[7] = Intrinsic clearance in mouse liver microsomes by LC/MS/MS analysis; assay type: ADME, Microsome; conditions: read-out: CLH; procedure, shortened: as §2
[8] = Intrinsic clearance in rat liver microsomes by LC/MS/MS analysis; assay type: ADME; conditions: read-out: CLH; procedure, shortened: as §2
[9] = Clearance in mouse at 5 mg/kg, iv by LC/MS analysis; assay type: ADME, organism-based; set-up: dose 5 mg/kg, route intravenous; conditions: in vivo; procedure, shortened: as §1
[10] = tested on: Mycobacterium tuberculosis; assay: Antitubercular activity against Mycobacterium tuberculosis H37Rv infected in Balb/c mouse model assessed as log CFU reduction at 25 mg/kg, po qd administered for 28 days relative to untreated control; assay type: functional
Procedure, shortened: (§4)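 Balb/c mice infected intranasally on day 0 with 10^3 H37Rv bacilli. Oral dosing, once daily, 7 days a week for 28 days, began 7 days post-infection at 25 or 75 mg/kg; ethambutol 100 mg/kg served as positive control. Lungs removed aseptically and homogenized. CFU counted by serial dilution plating on 7H11 agar; log lung CFU compared with untreated controls.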

[11] = tested on: Mycobacterium tuberculosis; assay: Antitubercular activity against Mycobacterium tuberculosis H37Rv infected in Balb/c mouse model assessed as log CFU reduction at 75 mg/kg, po qd administered for 28 days relative to untreated control; assay type: functional; procedure, shortened: as §4
[12] = AUC (0 to 24 hrs) in mouse at 5 mg/kg, iv and 75 mg/kg, po by LC/MS analysis; assay type: ADME, organism-based; conditions: plasma
THP-1 = assay: Cytotoxicity against human THP1 cells; assay type: cell-based
[13] = Cmax in mouse at 25 mg/kg, po by LC/MS analysis; assay type: ADME, organism-based; set-up: dose 25 mg/kg, route oral; conditions: in vivo; procedure, shortened: as §1
[14] = Aqueous solubility of the compound at pH 6.8 after 24 hrs by high-throughput equilibrium solubility assay; assay type: physicochemical; conditions: buffer
Procedure, shortened: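 Miniaturized shake-flask equilibrium method. DMSO stock removed by centrifugal evaporation, aqueous buffer added, shaken 24 h. Plunger pushed through a filter membrane, shaken a further 30 min, and filtrate quantified by HPLC.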

[15] = Oral bioavailability in mouse at 25 mg/kg by LC/MS analysis; assay type: ADME, organism-based; conditions: in vivo; procedure, shortened: as §1
[16] = Elimination half life in mouse at 25 mg/kg, po by LC/MS analysis; assay type: ADME, organism-based; set-up: dose 25 mg/kg, route oral; conditions: in vivo, read-out: beta t1/2 (converted); procedure, shortened: as §1
[17] = tested on: Mycobacterium tuberculosis; assay: Ratio of isoniazid MIC50 to compound MIC50 against Mycobacterium tuberculosis H37Rv ATCC 27294; assay type: functional; procedure, shortened: as §3
[18] = tested on: Mycobacterium tuberculosis; assay: Antitubercular activity against Mycobacterium tuberculosis H37Rv infected in Balb/c mouse model assessed as log CFU reduction at 100 mg/kg, po qd administered for 28 days relative to untreated control; assay type: functional, organism-based; set-up: dose 100 mg/kg; procedure, shortened: as §4

Row | Compound | MIC50 [6] [µM] | microsomal CLint [7] [µL/min/mg] | solubility thermodynamic at 24 h [14] [µM] | further results
1 | CC1(C)CCC(NC(=O)c2cc3c(Cl)cc(Cl)cc3[nH]2)CC1 | 0.015 (≈ 0.00509 µg/mL) | 13 | < 4 | Vd [1]: 4.11 L/kg; half-life [2]: 8.14 h; half-life [3]: 5.25 h; AUC(0-t) at 24 h [4]: 33.9 µM·h; microsomal CLint [5]: 59 µL/min/mg; microsomal CLint [8]: 139 µL/min/mg; clearance [9]: 18.1 mL/min/kg; FC [10]: 2.6; FC [11]: 4.79; AUC(0-t) [12]: 70.3 µM·h; Activity (THP-1): > 20 µM; Cmax [13]: 3.51 µM; bioavailability [15]: 53%; half-life [16]: 5.96 h
2 | CC1CCC(NC(=O)c2cc3ccc(Cl)cc3[nH]2)CC1 (stereo not given) | 0.23 (≈ 0.0669 µg/mL) | 433 |  | 
3 | C[C@H]1CC[C@@H](NC(=O)c2cc3c(Cl)cc(Cl)cc3[nH]2)CC1 | 0.18 (≈ 0.0585 µg/mL) | 47 | < 4 | 
4 | Cc1cc(C)c2cc(C(=O)NC3CCCCC3)[nH]c2c1 | 0.82 (≈ 0.222 µg/mL) |  | < 4 | 
5 | Cc1cc(C)c2cc(C(=O)NC3CCOCC3)[nH]c2c1 | > 20 |  | 17 (≈ 4.63 µg/mL) | 
6 | Cc1cc(C)c2nc(C(=O)N[C@@H]3CCCC[C@@H]3C)[nH]c2c1 | > 20 |  |  | 
7 | C[C@H]1CC[C@H](NC(=O)c2cc3c(F)cc(F)cc3[nH]2)CC1 | 0.16 (≈ 0.0468 µg/mL) | 149 | < 4 | 
8 | CC1CCC(NC(=O)c2cc3cc(Cl)c(Cl)cc3[nH]2)CC1 (stereo not given) | 0.16 (≈ 0.052 µg/mL) | 73.3 |  | 
9 | Cc1cc(C)c2cc(C(=O)NC3CCN(C)CC3)[nH]c2c1 | > 20 |  | > 10000 | 
10 | C[C@H]1CCCC[C@H]1NC(=O)c1cc2c(Cl)cc(Cl)cc2[nH]1 | 0.053 (≈ 0.0172 µg/mL) | 89 | < 4 | 
11 | Cc1cc(C)c2cc(C(=O)Nc3ccccc3)[nH]c2c1 | 16 (≈ 4.23 µg/mL) |  | < 4 | 
12 | COCCNC(=O)c1cc2c(C)cc(C)cc2[nH]1 | > 20 |  | 620 (≈ 153 µg/mL) | 
13 | CC1CCC(NC(=O)c2cc3c(Cl)cc(F)cc3[nH]2)CC1 (stereo not given) | 0.18 (≈ 0.0556 µg/mL) | 77 | < 4 | 
14 | Cc1cc(C)c2cc(C(=O)NC3CCCCCC3)[nH]c2c1 | 0.1 (≈ 0.0284 µg/mL) |  | < 4 | 
15 | NNC(=O)c1ccncc1 [ISONIAZID] | 0.33 (≈ 0.0453 µg/mL) |  |  | 
16 | CC1CCC(NC(=O)c2cc3cc(Cl)ccc3[nH]2)CC1 (stereo not given) | 1.29 (≈ 0.375 µg/mL) | 122 |  | 
17 | Cc1cc(C)c2cc(C(=O)N[C@@H]3CCCC[C@@H]3C)[nH]c2c1 | 0.079 (≈ 0.0225 µg/mL) | 433 | < 4 | Ratio [17]: 4
18 | Cc1cc(C)c2c(c1)NC(C(=O)N[C@@H]1CCCC[C@@H]1C)C2 (stereo not given in full) | 1.24 (≈ 0.355 µg/mL) |  | < 4 | 
19 | Cc1nc(C)c2cc(C(=O)N[C@@H]3CCCC[C@@H]3C)[nH]c2n1 | > 20 |  | 143 (≈ 41 µg/mL) | 
20 | CCC(CC)NC(=O)c1cc2c(C)cc(C)cc2[nH]1 | 4.33 (≈ 1.12 µg/mL) |  | < 4 | 
21 | Cc1cc(C)c2cc(C(=O)N[C@@H]3CCCC[C@@H]3C)n(C)c2c1 | > 20 |  |  | 

Row | Compound | MIC50 [6] [µM] | microsomal CLint [7] [µL/min/mg] | solubility thermodynamic at 24 h [14] [µM] | further results
22 | Cc1cc(C)c2cc(C(=O)N(C)C3CCCCC3)[nH]c2c1 | > 20 |  |  | 
23 | C[C@H]1CCCC[C@H]1NC(=O)c1cc2c(F)cc(F)cc2[nH]1 | 0.28 (≈ 0.0819 µg/mL) | 660 | < 4 | 
24 | CC[C@@H](CO)NCCN[C@@H](CC)CO |  |  |  | Activity [18]: Active
25 | CC1CCC(NC(=O)c2cc3c(Cl)cccc3[nH]2)CC1 (stereo not given) | 0.19 (≈ 0.0553 µg/mL) | 462 |  | 
26 | Cc1cc(C)c2cc(C(=O)NCC(C)C)[nH]c2c1 | 11.8 (≈ 2.9 µg/mL) |  |  | 
27 | CC1CCC(NC(=O)c2cc3ccc(Cl)c(Cl)c3[nH]2)CC1 (stereo not given) | 0.97 (≈ 0.315 µg/mL) | 308 |  | 
28 | CC1CCC(NC(=O)c2cc3c(Cl)ccc(Cl)c3[nH]2)CC1 (stereo not given) | > 20 | 40.4 |  | 
29 | CC1CCC(NC(=O)c2cc3c(Cl)c(Cl)ccc3[nH]2)CC1 (stereo not given) | 0.22 (≈ 0.0716 µg/mL) | 60.8 |  | 
30 | Cc1cc(C)c2cc(C(=O)NCCC(C)C)[nH]c2c1 | 3.26 (≈ 0.842 µg/mL) |  |  | 
31 | CC1(C)CCC(NC(=O)c2cc3c(F)cc(F)cc3[nH]2)CC1 | 0.023 (≈ 0.00705 µg/mL) | 132 | < 4 | Vd [1]: 2.24 L/kg; half-life [3]: 4.47 h; AUC(0-t) at 24 h [4]: 35.5 µM·h; microsomal CLint [5]: 3.4 µL/min/mg; microsomal CLint [8]: 87 µL/min/mg; clearance [9]: 18.7 mL/min/kg; FC [10]: 2.4; FC [11]: 4.6; Cmax [13]: 4.21 µM; bioavailability [15]: 51%; half-life [16]: 5.18 h
32 | CC1CCC(NC(=O)c2cc3c(F)cc(F)cc3[nH]2)CC1 (stereo not given) | 0.3 (≈ 0.0877 µg/mL) | 866 | < 4 | 
33 | C[C@H]1CC[C@H](NC(=O)c2cc3c(Cl)cc(Cl)cc3[nH]2)CC1 | 0.14 (≈ 0.0455 µg/mL) | 3.4 | < 4 | half-life [2]: 5.29 h; microsomal CLint [5]: 10 µL/min/mg; microsomal CLint [8]: 30.5 µL/min/mg; FC [11]: 0.88; AUC(0-t) [12]: 89.1 µM·h; Activity (THP-1): > 20 µM
34 | Cc1cc(C)c2cc(C(=O)NC(C)C)[nH]c2c1 | > 20 |  | 20 (≈ 4.61 µg/mL) | 
35 | CC1CCC(NC(=O)c2cc3cccc(Cl)c3[nH]2)CC1 (stereo not given) | 1.49 (≈ 0.433 µg/mL) | 1040 |  | 
36 | CC1CCC(NC(=O)c2cc3c(Cl)cc(Cl)cc3[nH]2)CC1 (stereo not given) | 0.15 (≈ 0.0488 µg/mL) | 37 | < 4 | Vd [1]: 2.2 L/kg; half-life [3]: 6.89 h; AUC(0-t) at 24 h [4]: 30.4 µM·h; clearance [9]: 20.1 mL/min/kg; Cmax [13]: 7.23 µM; bioavailability [15]: 48%; half-life [16]: 4.2 h
37 | Cc1cc(C)c2cc(C(=O)NC3CCCCC3O)[nH]c2c1 (stereo not given) | 8.9 (≈ 2.55 µg/mL) |  | 56 (≈ 16 µg/mL) | 
38 | O=C(NC1CCC(F)(F)CC1)c1cc2c(Cl)cc(Cl)cc2[nH]1 | 0.85 (≈ 0.295 µg/mL) | 23 | < 4 | microsomal CLint [5]: 7.8 µL/min/mg; microsomal CLint [8]: 38.8 µL/min/mg
39 | CCC(C)NC(=O)c1cc2c(C)cc(C)cc2[nH]1 (stereo not given) | 9.33 (≈ 2.28 µg/mL) |  | 22 (≈ 5.38 µg/mL) | 
40 | Cc1cc2[nH]c(C(=O)N[C@@H]3CCCC[C@@H]3C)cc2c(C)n1 | > 20 |  |  | 
41 | CC1CCC(NC(=O)c2cc3cc(Cl)cc(Cl)c3[nH]2)CC1 (stereo not given) | 0.41 (≈ 0.133 µg/mL) | 187 |  | 
42 | CC1CCC(NC(=O)c2cc3c(F)cc(Cl)cc3[nH]2)CC1 (stereo not given) | 0.19 (≈ 0.0587 µg/mL) | 28 | < 4 | 
